Shown are actives, neighbours in structure and some others; about 1.6% of the full set was active somewhere.
eIF4E 4G PPI – inhibitors of eIF4E and eIF4G interaction in translation initiation; P63073+Q04637; TR-FRET eIF4E-eIF4GI(517-606) binding, 2 h; inhibition, % at 21.7 µM; 220,000 tested, 0.37% active; AID 782;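 active = inhibition above about 30%, limit read from the data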
Target sequence (P63073 whole entry, looked up): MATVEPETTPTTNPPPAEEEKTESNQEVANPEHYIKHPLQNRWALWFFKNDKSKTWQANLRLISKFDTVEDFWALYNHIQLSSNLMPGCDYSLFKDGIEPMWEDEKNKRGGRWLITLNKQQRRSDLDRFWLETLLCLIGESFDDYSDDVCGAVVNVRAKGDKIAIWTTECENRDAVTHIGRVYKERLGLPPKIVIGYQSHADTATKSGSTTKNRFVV
Target sequence (Q04637 whole entry, looked up): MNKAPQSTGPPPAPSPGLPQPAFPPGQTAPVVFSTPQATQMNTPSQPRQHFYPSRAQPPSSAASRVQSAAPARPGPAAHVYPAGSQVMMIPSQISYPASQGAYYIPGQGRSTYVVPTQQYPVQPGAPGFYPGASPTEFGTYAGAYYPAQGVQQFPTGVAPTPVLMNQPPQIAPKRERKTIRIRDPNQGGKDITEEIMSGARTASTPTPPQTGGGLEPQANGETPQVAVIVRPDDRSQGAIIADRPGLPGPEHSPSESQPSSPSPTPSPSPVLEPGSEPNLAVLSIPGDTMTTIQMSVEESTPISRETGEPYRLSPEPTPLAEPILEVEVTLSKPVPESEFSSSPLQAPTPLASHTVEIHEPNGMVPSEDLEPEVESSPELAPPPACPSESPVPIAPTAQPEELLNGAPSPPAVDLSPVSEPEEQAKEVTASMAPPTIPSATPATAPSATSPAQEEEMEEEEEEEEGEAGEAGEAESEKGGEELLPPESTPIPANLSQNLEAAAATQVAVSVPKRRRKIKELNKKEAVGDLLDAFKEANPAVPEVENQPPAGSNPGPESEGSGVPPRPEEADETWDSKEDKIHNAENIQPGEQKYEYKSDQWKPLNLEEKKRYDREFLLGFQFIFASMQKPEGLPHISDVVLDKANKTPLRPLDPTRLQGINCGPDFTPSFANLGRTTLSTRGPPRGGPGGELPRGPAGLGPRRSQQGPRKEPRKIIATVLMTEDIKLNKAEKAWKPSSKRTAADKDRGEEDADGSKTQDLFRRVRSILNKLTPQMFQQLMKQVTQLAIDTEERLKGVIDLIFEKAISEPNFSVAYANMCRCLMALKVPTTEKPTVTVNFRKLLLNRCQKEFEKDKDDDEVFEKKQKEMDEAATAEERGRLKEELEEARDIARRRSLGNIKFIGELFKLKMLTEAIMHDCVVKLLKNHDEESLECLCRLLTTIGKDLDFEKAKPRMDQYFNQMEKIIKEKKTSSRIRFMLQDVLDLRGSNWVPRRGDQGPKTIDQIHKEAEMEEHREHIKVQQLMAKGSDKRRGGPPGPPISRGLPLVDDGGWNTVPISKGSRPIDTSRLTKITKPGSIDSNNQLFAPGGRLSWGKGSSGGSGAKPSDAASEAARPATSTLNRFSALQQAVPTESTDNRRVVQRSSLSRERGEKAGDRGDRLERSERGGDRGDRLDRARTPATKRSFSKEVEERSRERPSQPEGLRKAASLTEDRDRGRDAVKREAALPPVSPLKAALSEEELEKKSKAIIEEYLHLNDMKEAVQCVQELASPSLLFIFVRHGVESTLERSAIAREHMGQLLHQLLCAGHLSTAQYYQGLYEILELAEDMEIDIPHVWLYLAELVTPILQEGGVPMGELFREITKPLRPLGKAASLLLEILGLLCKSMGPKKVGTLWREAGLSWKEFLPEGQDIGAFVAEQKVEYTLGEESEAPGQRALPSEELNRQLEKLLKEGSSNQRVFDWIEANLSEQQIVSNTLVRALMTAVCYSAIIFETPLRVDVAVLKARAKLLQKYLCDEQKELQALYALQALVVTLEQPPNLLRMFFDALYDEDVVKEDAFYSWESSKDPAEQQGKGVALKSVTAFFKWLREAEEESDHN
PKD1 kinase inh – PKD1 (human) kinase inhibition; Q15139; PKD1 kinase fluorescence polarization assay; inhibition, % (no concentration beside the values); 200,000 tested, 0.056% active; AID 797
RBBP9 inhibitor – inhibitors of human serine hydrolase RBBP9; recombinant RBBP9, FP-Rh probe fluorescence polarization; inhibition, % at 7.94 µM; 220,000 tested, 0.2% active;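 active = inhibition above the campaign mean of all tested compounds plus 3 SD, cut at about 14% in these data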
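Measured by – fluorescence polarization · Test system – RBBP9 protein · Input – 2.5 µM RBBP9 dispensing solution, before mixing · Measure – percent inhibition from mP, scaled between DMSO and no-protein wells · Benchmarks – DMSO-treated enzyme wells and wells lacking RBBP9 · Times – preincubation 30 min plus labeling 45 min at 25 °C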
EBV gp42 inh – inhibitors of Epstein-Barr virus glycoprotein 42 | Q1HVG2 | Fluorescence polarization binding assay, mP read-out | inhibition, % (tested at 21.74 µM) | 220,000 tested, 0.42% active | AID 1085
14-3-3 Bad inh – disrupts binding of bovine 14-3-3 zeta to phospho-Bad peptide; inhibition, % at 21.7 µM; TR-FRET 14-3-3zeta/Dy647-pBad peptide displacement, 1 h; P63103; 220,000 tested, 0.71% active;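 active = inhibition above about 70%, limit read from the data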
RBBP9 confirm – human RBBP9 inhibition, confirmation. inhibition, % at 7.94 µM. recombinant RBBP9, FP-Rh probe fluorescence polarization. 410 tested, 36% active. shares compounds with RBBP9 inhibitor. AID 1537;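 active = inhibition above the hit cutoff derived for the primary screen, cut at about 15% in these data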
Hits are given with their value; – = inactive; · = no result given. Rule as the data show it, unless noted: active = inhibition above about 50%; inactive = the rest.

SMILES	eIF4E 4G PPI	PKD1 kinase inh	RBBP9 inhibitor	EBV gp42 inh	14-3-3 Bad inh	RBBP9 confirm
Cc1ccc(S(=O)(=O)NCCC(=O)N2CCN(Cc3ccccc3)CC2)cc1	–	–	29	–	–	–
Cc1cccc(NS(=O)(=O)c2cc(NC(=O)CC(=O)c3ccc([N+](=O)[O-])cc3)ccc2C)c1	–	–	30.3	–	–	15.7
CCOC(=O)C1CCCN(Cc2c(Cl)cccc2Cl)C1 (stereo unspecified)	–	–	–	–	–	·
N#Cc1ccsc1NC(=O)CSc1ncn[nH]1	–	–	15	–	–	–
Cc1cccc(N2CCN(C(=O)Cn3sc4nc(C)cc(C)c4c3=O)CC2C)c1 (stereo unspecified)	–	–	19	–	–	34
CCOc1ccccc1/C=N/NC(=O)c1cccc(S(=O)(=O)N(CC)CC)c1	–	–	–	–	–	·
COC(=O)C1C(=O)OC(C)(C)C1C(C)C(=O)c1ccccc1 (stereo unspecified)	–	–	14	–	–	–
O=[N+]([O-])c1ccc(N=Cc2sc3ccccc3c2O)cc1	–	–	–	–	–	·
O=c1[nH]nc(CNc2ccc(O)cc2)c2ccccc12	–	–	17.0	–	–	–
O=c1c2ccccc2nc(/C=C/c2cccnc2)n1Cc1ccccc1	91.8	–	15.0	–	94.3	54.8
C=CCN=c1scc(C)n1/N=C/c1ccc(O)c(O)c1	–	–	23.0	–	–	24.2
CCC(=O)Oc1ccc2c(C)cc(=O)oc2c1C(=O)CC	–	·	18	–	–	–
CNS(=O)(=O)c1ccc2ccccc2c1	–	·	19	–	–	–
Cc1ncc([N+](=O)[O-])n1Cc1ccccc1F	–	–	–	–	–	·
Nc1nc(SCC(=O)Nc2ccc3c(c2)OCO3)n[nH]1	–	–	–	–	–	·
Cc1cc(N)ccc1-n1c(C)ccc1C	–	–	31.3	–	–	–
COc1ccc(CCNC(=O)Cn2cnc3ccccc3c2=O)cc1OC	–	–	–	–	–	·
COc1cc(CC(=O)OCC(=O)Nc2cccc([N+](=O)[O-])c2)cc(OC)c1OC	–	–	–	–	–	·
CC(C)(C)N1CCC1C(N)=O (stereo unspecified)	–	·	18	–	–	–
O=C(C(c1ccccc1)c1ccccc1)N1CCOCC1	–	–	–	–	–	·
Cc1nn(C)c(Cl)c1S(=O)(=O)N1CCC(CO)(CCc2ccccc2)CC1	–	–	–	–	–	·
Clc1ccc(-c2nn3c(-c4ccccc4)nnc3s2)cc1	–	–	17	–	–	–
CC(=O)C(C(C)=O)c1c(Cl)c(O)c(O)c2c(C(=O)c3ccccc3)coc12	–	–	25.6	–	–	33.8
CCOC(=O)c1ccc(NC(=S)NCCc2ccc(OC)c(OC)c2)cc1	–	·	–	–	–	·
Cc1cc(=O)[nH]c2c(N=Nc3ccc(O)cc3)c(N)nn12	–	–	23	–	–	34
SMILES	eIF4E 4G PPI	PKD1 kinase inh	RBBP9 inhibitor	EBV gp42 inh	14-3-3 Bad inh	RBBP9 confirm
CC1CCN(CC(=O)NCCc2ccc(F)cc2)CC1	–	–	–	–	–	·
CN(C)c1ccc(C(=O)/C=C/c2ccc(Br)cc2)cc1	–	–	–	–	–	·
COCc1nc2ccccc2n1Cc1c(F)cccc1Cl	–	–	–	–	–	·
COc1ccc(-c2cc(-c3c(O)c(OC)c4occc4c3OC)[nH]n2)cc1OC	–	–	15	–	–	53
O=C1CC(=O)N(Cc2ccco2)C(=S)N1	–	–	–	–	–	·
Cc1ccc(N(CC(=O)N/N=C/c2cc(C)n(-c3ccccc3)c2C)S(C)(=O)=O)c(C)c1	–	–	17	–	–	–
O=S(=O)(c1ccc(Cl)cc1)N1CCN(C2CCCCCC2)CC1	–	–	–	–	–	·
Cc1ccc2nc(SC(C)C(=O)NCc3ccc4c(c3)OCO4)[nH]c2c1 (stereo unspecified)	–	–	–	–	–	·
O=S(=O)(c1cccs1)N1CCN(S(=O)(=O)c2cccs2)CC1	–	–	–	–	–	·
O=Cc1cc(N=Nc2cccc(C(=O)O)c2)ccc1O	–	–	18	–	–	–
O=C1S/C(=C/c2ccccc2)C(=O)N1CC(O)Cn1c2ccccc2c2ccccc21 (stereo unspecified)	–	–	–	–	–	·
COc1cc(OC)c2cc(C(=O)N/N=C/c3cccc(OC)c3O)[nH]c2c1	–	·	15.8	–	–	32.4
NC(=O)C1CCN(CCS(=O)(=O)c2ccc(Cl)cc2)CC1	–	·	–	–	–	·
Cc1ccc(N(CC(=O)Nc2c(C)n(C)n(-c3ccccc3)c2=O)S(C)(=O)=O)c(C)c1	–	–	–	–	–	·
